The values below come from ChEMBL document CHEMBL1152825, “Pseudomonas aeruginosa may accumulate drug resistance mechanisms without losing its ability to cause bloodstream infections” (2007).

Format in all cases: functional
Experiment [1] has as its system Pseudomonas aeruginosa. Description: Antibacterial activity against Pseudomonas aeruginosa clinical isolates assessed as resistant rate by macrodilution technique.
The subject of experiment [2] is Pseudomonas aeruginosa. Description: Antibacterial activity against Pseudomonas aeruginosa clinical isolate by macrodilution technique.
Experiment [3] deals with Pseudomonas aeruginosa. Description: Antibacterial activity against wild type Pseudomonas aeruginosa PAO1 by macrodilution technique. The method, boiled down:
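Wild-type reference strain PAO1. MIC by agar macrodilution on Mueller-Hinton agar with calibrated divalent cations. It served as the baseline for defining a ≥fourfold MIC increase in clinical isolates, and as the expression reference in RT-PCR.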

In experiment [4] the test system is Pseudomonas aeruginosa. Description: Antibacterial activity against beta-lactams resistant Pseudomonas aeruginosa isolate expressing MexXY-OprM pump by macrodilution technique. A digest of the protocol: (§1)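 MICs by agar macrodilution on Mueller-Hinton agar with calibrated divalent cations. Isolates were graded susceptible, intermediate or resistant by CLSI breakpoints. Resistance was defined as a ≥fourfold MIC rise over reference strain PAO1. Resistance mechanisms were assigned by RT-PCR (PAO1-derived overexpressing mutants as controls) and gene complementation.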

Experiment [5] has as its system Pseudomonas aeruginosa. Description: Antibacterial activity against beta-lactams resistant Pseudomonas aeruginosa isolate expressing AmpC, MexXY-OprM pump by macrodilution technique. The method, boiled down: as §1
In experiment [6] the test system is Pseudomonas aeruginosa. Description: Antibacterial activity against beta-lactams resistant OprD-deficient Pseudomonas aeruginosa isolate by macrodilution technique. A digest of the protocol: as §1
Experiment [7] relates to Pseudomonas aeruginosa. Description: Antibacterial activity against beta-lactams resistant Pseudomonas aeruginosa isolate expressing PSE-1, MexXY-OprM pump by macrodilution technique. A digest of the protocol: as §1
For experiment [8], the system named is Pseudomonas aeruginosa. Description: Antibacterial activity against beta-lactams resistant Pseudomonas aeruginosa isolate expressing MexAB-OprM pump by macrodilution technique. The method, boiled down: as §1
Experiment [9] concerns Pseudomonas aeruginosa. Description: Antibacterial activity against beta-lactams resistant Pseudomonas aeruginosa isolate expressing AmpC by macrodilution technique. A digest of the protocol: as §1
Experiment [10] deals with Pseudomonas aeruginosa. Description: Antibacterial activity against Pseudomonas aeruginosa clinical isolates assessed as susceptible rate by macrodilution technique.
Experiment [11] has as its system Pseudomonas aeruginosa. Description: Antibacterial activity against wild type Pseudomonas aeruginosa isolate by macrodilution technique. A digest of the protocol: as §1
Experiment [12] deals with Pseudomonas aeruginosa. Description: Antibacterial activity against aminoglycoside-resistant Pseudomonas aeruginosa isolate expressing MexXY-OprM pump by macrodilution technique. A digest of the protocol: (§2)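 Bloodstream P. aeruginosa isolates from patients in six French teaching hospitals (1999–2004). MICs by agar macrodilution on Mueller-Hinton agar with calibrated divalent cations. Isolates were graded susceptible, intermediate or resistant by CLSI breakpoints. Resistance was defined as a ≥fourfold MIC rise over reference strain PAO1. Resistance mechanisms were assigned by RT-PCR (PAO1-derived overexpressing mutants as controls) and gene complementation.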

The subject of experiment [13] is Pseudomonas aeruginosa. Description: Antibacterial activity against MexXY-OprM pump-independent aminoglycoside-resistant Pseudomonas aeruginosa isolate by macrodilution technique. The method, boiled down:
as §2

In experiment [14] the test system is Pseudomonas aeruginosa. Description: Antibacterial activity against aminoglycoside-resistant Pseudomonas aeruginosa isolate expressing MexXY-OprM pump, ANT(2'')-1 by macrodilution technique. The method, boiled down: as §2
Experiment [15] has as its system Pseudomonas aeruginosa. Description: Antibacterial activity against aminoglycoside-resistant Pseudomonas aeruginosa isolate expressing MexXY-OprM pump, AAC(6')-1 by macrodilution technique. The method, boiled down:
as §2

Experiment [16] concerns Pseudomonas aeruginosa. Description: Antibacterial activity against aminoglycoside-resistant Pseudomonas aeruginosa isolate expressing ANT(2'')-1 by macrodilution technique. The method, boiled down: as §2
For experiment [17], the system named is Pseudomonas aeruginosa. Description: Antibacterial activity against aminoglycoside-resistant Pseudomonas aeruginosa isolate expressing AAC(6')-1, ANT(2'')-1 by macrodilution technique. The method, boiled down: as §2
In experiment [18] the test system is Pseudomonas aeruginosa. Description: Antibacterial activity against aminoglycoside-resistant Pseudomonas aeruginosa isolate expressing MexXY-OprM pump, AAC(6')-1, ANT(2'')-1 by macrodilution technique. The method, boiled down:
as §2

Experiment [19] deals with Pseudomonas aeruginosa. Description: Antibacterial activity against aminoglycoside-resistant Pseudomonas aeruginosa isolate expressing MexXY-OprM pump, AAC(3')-1 by macrodilution technique. The method, boiled down:
as §2

In experiment [20] the test system is Pseudomonas aeruginosa. Description: Antibacterial activity against aminoglycoside-resistant Pseudomonas aeruginosa isolate expressing MexXY-OprM pump, AAC(6')-1, AAC(3')-1 by macrodilution technique. A digest of the protocol: as §2
The subject of experiment [21] is Pseudomonas aeruginosa. Description: Antibacterial activity against aminoglycoside-resistant Pseudomonas aeruginosa isolate expressing AAC(6')-1 by macrodilution technique. The method, boiled down:
as §2

Experiment [22] relates to Pseudomonas aeruginosa. Description: Antibacterial activity against beta-lactams resistant Pseudomonas aeruginosa isolate expressing AmpC, PSE-1, MexXY-OprM pump by macrodilution technique. The method, boiled down:
as §1

Experiment [23] concerns Pseudomonas aeruginosa. Description: Antibacterial activity against beta-lactams resistant Pseudomonas aeruginosa isolate expressing PSE-1 by macrodilution technique. The method, boiled down:
as §1

In experiment [24] the test system is Pseudomonas aeruginosa. Description: Antibacterial activity against beta-lactams resistant Pseudomonas aeruginosa isolate expressing AmpC, MexAB-OprM pump by macrodilution technique. A digest of the protocol: as §2
Experiment [25] has as its system Pseudomonas aeruginosa. Description: Antibacterial activity against beta-lactams resistant Pseudomonas aeruginosa isolate expressing MexAB-OprM pump, MexXY-OprM pump by macrodilution technique. The method, boiled down:
as §1

The subject of experiment [26] is Pseudomonas aeruginosa. Description: Antibacterial activity against beta-lactams resistant Pseudomonas aeruginosa isolate expressing AmpC, MexXY-OprM pump, TEM-2 by macrodilution technique. A digest of the protocol:
as §1

Experiment [27] relates to Pseudomonas aeruginosa. Description: Antibacterial activity against beta-lactams resistant Pseudomonas aeruginosa isolate expressing OXA2 by macrodilution technique. A digest of the protocol:
as §1

In experiment [28] the test system is Pseudomonas aeruginosa. Description: Antibacterial activity against beta-lactams resistant Pseudomonas aeruginosa isolate expressing AmpC, MexAB-OprM pump, MexXY-OprM pump by macrodilution technique. The method, boiled down: as §1
Experiment [29] concerns Pseudomonas aeruginosa. Description: Antibacterial activity against beta-lactams resistant Pseudomonas aeruginosa isolate expressing MexXY-OprM pump, TEM-2 by macrodilution technique. A digest of the protocol:
as §1

≈ marks a conversion by molar mass, not a printed value.

As a reminder, the MIC50 is the lowest concentration that inhibits either 50% of growth or 50% of the strains tested, depending on the study. High values mean lower susceptibility, low ones higher susceptibility. Broadly, the MIC90 is the lowest concentration that inhibits either 90% of growth or 90% of the strains tested, depending on the study. Higher therefore signals lower susceptibility. The term MIC denotes the least concentration at which growth counts as inhibited. A higher MIC goes with weaker potency. On to `C[C@@H](O)[C@H]1C(=O)N2C(C(=O)O)=C(SCCNC=N)C[C@H]12` [IMIPENEM ANHYDROUS], for which the Activity is recorded as 10.8% with Pseudomonas aeruginosa [1] and 82.5% in the experiment with Pseudomonas aeruginosa [10]. The MIC50 with Pseudomonas aeruginosa [2] was determined as 2 µg/mL (≈ 6.68 µM). This compound came in with an MIC90 against Pseudomonas aeruginosa [2] of 16 µg/mL (≈ 53.4 µM). In addition, the MIC against Pseudomonas aeruginosa [3] came to 1 µg/mL (≈ 3.34 µM); in the experiment with Pseudomonas aeruginosa [4] it was 8 µg/mL (≈ 26.7 µM); in the experiment with Pseudomonas aeruginosa [5], 16 µg/mL (≈ 53.4 µM); against Pseudomonas aeruginosa [6] it was 8 µg/mL (≈ 26.7 µM); in the experiment on Pseudomonas aeruginosa [7] it was 64 µg/mL (≈ 214 µM); against Pseudomonas aeruginosa [8] it was 4 µg/mL (≈ 13.4 µM). Besides, it took 8 µg/mL (≈ 26.7 µM) to inhibit growth against Pseudomonas aeruginosa [9] (MIC).

For the compound `CCN[C@@H]1C[C@H](N)[C@@H](O[C@H]2OC(CN)=CC[C@H]2N)[C@H](O)[C@H]1O[C@H]1OC[C@](C)(O)[C@H](NC)[C@H]1O` [NETILMICIN], the Activity with Pseudomonas aeruginosa [1] was found to be 15%; with Pseudomonas aeruginosa [10] it was 56.7%. This compound also had an MIC50 against Pseudomonas aeruginosa [2] of 8 µg/mL (≈ 16.8 µM). This compound also had an MIC90 against Pseudomonas aeruginosa [2] of 32 µg/mL (≈ 67.3 µM). The MIC is 4 µg/mL (≈ 8.41 µM) in the experiment with Pseudomonas aeruginosa [3]; 4 µg/mL (≈ 8.41 µM) against Pseudomonas aeruginosa [11]; 16 µg/mL (≈ 33.6 µM) in the experiment on Pseudomonas aeruginosa [12]; 16 µg/mL (≈ 33.6 µM) in the experiment with Pseudomonas aeruginosa [13]; 16 µg/mL (≈ 33.6 µM) against Pseudomonas aeruginosa [14]; over 128 µg/mL against Pseudomonas aeruginosa [15]. Besides, the MIC was 8 µg/mL (≈ 16.8 µM) with Pseudomonas aeruginosa [16]; over 128 µg/mL in the experiment with Pseudomonas aeruginosa [17]; over 128 µg/mL against Pseudomonas aeruginosa [18]; 16 µg/mL (≈ 33.6 µM) against Pseudomonas aeruginosa [19]; over 128 µg/mL in the experiment with Pseudomonas aeruginosa [20]; over 128 µg/mL in the experiment with Pseudomonas aeruginosa [21].

Turning to `CC1(C)S[C@@H]2[C@H](NC(=O)[C@H](C(=O)O)c3ccsc3)C(=O)N2[C@H]1C(=O)O` [TICARCILLIN], the Activity was 10.8% with Pseudomonas aeruginosa [1] and 77.5% in the experiment on Pseudomonas aeruginosa [10]. The same compound returned an MIC50 against Pseudomonas aeruginosa [2] of 32 µg/mL (≈ 83.2 µM). In addition, the MIC90 in the experiment with Pseudomonas aeruginosa [2] was 256 µg/mL (≈ 666 µM). Besides, the MIC in the experiment with Pseudomonas aeruginosa [3] is 16 µg/mL (≈ 41.6 µM); with Pseudomonas aeruginosa [11], 16 µg/mL (≈ 41.6 µM); in the experiment with Pseudomonas aeruginosa [4] it was 16 µg/mL (≈ 41.6 µM); in the experiment with Pseudomonas aeruginosa [5] it was 128 µg/mL (≈ 333 µM); against Pseudomonas aeruginosa [6], 16 µg/mL (≈ 41.6 µM); against Pseudomonas aeruginosa [7], over 256 µg/mL. For the same compound, the MIC in the experiment on Pseudomonas aeruginosa [22] was over 256 µg/mL; with Pseudomonas aeruginosa [23], over 256 µg/mL; in the experiment with Pseudomonas aeruginosa [24], 128 µg/mL (≈ 333 µM); against Pseudomonas aeruginosa [8] it was 128 µg/mL (≈ 333 µM); with Pseudomonas aeruginosa [25], 128 µg/mL (≈ 333 µM); with Pseudomonas aeruginosa [26], over 256 µg/mL. In addition, the MIC against Pseudomonas aeruginosa [27] was 128 µg/mL (≈ 333 µM); in the experiment with Pseudomonas aeruginosa [28], 128 µg/mL (≈ 333 µM); in the experiment on Pseudomonas aeruginosa [29], over 256 µg/mL; in the experiment with Pseudomonas aeruginosa [9], 64 µg/mL (≈ 166 µM).

For `NC[C@H]1O[C@H](O[C@H]2[C@H](O)[C@@H](O[C@H]3O[C@H](CO)[C@@H](O)[C@H](N)[C@H]3O)[C@H](N)C[C@@H]2N)[C@H](N)C[C@@H]1O` [TOBRAMYCIN], the Activity in the experiment on Pseudomonas aeruginosa [1] is reported as 21.7%; with Pseudomonas aeruginosa [10], 77.5%. The compound also showed an MIC50 in the experiment with Pseudomonas aeruginosa [2] of 1 µg/mL (≈ 2.14 µM). This compound registered an MIC90 in the experiment with Pseudomonas aeruginosa [2] of over 64 µg/mL. The MIC is 0.5 µg/mL (≈ 1.07 µM) against Pseudomonas aeruginosa [3]; 1 µg/mL (≈ 2.14 µM) in the experiment on Pseudomonas aeruginosa [11]; 2 µg/mL (≈ 4.28 µM) against Pseudomonas aeruginosa [12]; 2 µg/mL (≈ 4.28 µM) in the experiment with Pseudomonas aeruginosa [13]; over 64 µg/mL against Pseudomonas aeruginosa [14]; over 64 µg/mL against Pseudomonas aeruginosa [15]. The MIC in the experiment on Pseudomonas aeruginosa [16] was 16 µg/mL (≈ 34.2 µM); against Pseudomonas aeruginosa [17], 64 µg/mL (≈ 137 µM); against Pseudomonas aeruginosa [18], 64 µg/mL (≈ 137 µM); with Pseudomonas aeruginosa [19], 2 µg/mL (≈ 4.28 µM); against Pseudomonas aeruginosa [20], over 64 µg/mL; against Pseudomonas aeruginosa [21], 32 µg/mL (≈ 68.4 µM).

As to GENTAMICIN, the figures for the Activity in the experiment on Pseudomonas aeruginosa [1] and in the experiment on Pseudomonas aeruginosa [10] were 25% and 53.3%, respectively. The MIC50 with Pseudomonas aeruginosa [2] turned out to be 4 µg/mL. The compound also came in with an MIC90 in the experiment with Pseudomonas aeruginosa [2] of 128 µg/mL. Also, the MIC was found to be 2 µg/mL in the experiment on Pseudomonas aeruginosa [3]; 4 µg/mL against Pseudomonas aeruginosa [11]; 8 µg/mL in the experiment with Pseudomonas aeruginosa [12]; 8 µg/mL in the experiment with Pseudomonas aeruginosa [13]; 128 µg/mL in the experiment with Pseudomonas aeruginosa [14]; 128 µg/mL in the experiment with Pseudomonas aeruginosa [15]. The MIC with Pseudomonas aeruginosa [16] was over 128 µg/mL; in the experiment on Pseudomonas aeruginosa [17], 128 µg/mL; in the experiment on Pseudomonas aeruginosa [18], 128 µg/mL; against Pseudomonas aeruginosa [19] it was 128 µg/mL; with Pseudomonas aeruginosa [20], 128 µg/mL; against Pseudomonas aeruginosa [21], 128 µg/mL.
